Assay results reported in ChEMBL document CHEMBL1955832, “Facile synthesis, characterization and pharmacological activities of 3,6-disubstituted 1,2,4-triazolo[3,4-b][1,3,4]thiadiazoles and 5,6-dihydro-3,6-disubstituted-1,2,4-triazolo[3,4-b][1,3,4]thiadiazoles” (2012).
Values after ≈ are worked out from the molar mass of the structure shown. Active and inactive are the calls of the source. The rule behind the calls is not given here.

Experiments:
Aspergillus fumigatus [1] = test: Antifungal activity against Aspergillus fumigatus NCIM 902 by serial plate dilution method; format: functional
Mus musculus [2] = test: Analgesic activity Wistar albino mouse assessed as tail withdrawal latency time at 100 mg/kg, po administered by intragastric tube after 120 mins (reference value: 1.363 +/- 0.1297 sec); format: functional
[3] = tested on: Radical scavenging activity; test: Antioxidant activity of the compound assessed as DPPH radical scavenging activity at 200 ug/ml after 20 mins; format: functional
Summary of the method: (§1)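 Compound dissolved in methylene dichloride at the stated concentration, mixed with 4 mL 0.1 mM methanolic DPPH, held 20 min at ambient temperature; absorbance read at 517 nm. Scavenging % = (A_DPPH − A_test)/A_DPPH × 100. Triplicate; ascorbic acid positive control.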

Rattus norvegicus = test: Antiinflammatory activity rat assessed as reduction of carrageenan-induced paw oedema at 100 mg/kg, po administered 30 mins before carrageenan challenge measured after 60 to 180 mins; format: functional, organism-based; set-up: dose 100 mg/kg
Summary of the method: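 Rats randomly assigned, 100 mg/kg orally as suspension in 1% carboxymethyl cellulose, 30 min before carrageenan injected into right hind paw. Paw thickness measured with vernier callipers at 60, 120 and 180 min. Diclofenac reference; mean ± SEM, n = 6, vs vehicle control.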

Klebsiella pneumoniae [4] = test: Antibacterial activity against recultured Klebsiella pneumoniae after 16 to 18 hrs by serial dilution method; format: functional
Summary of the method: (§2)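 Serial drug dilutions in Mueller-Hinton broth adjusted to pH 5.0 with phosphate buffer, inoculated with standardized bacterial suspension, incubated 16–18 h at 37 °C; MIC taken as lowest concentration without conspicuous growth.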

Talaromyces marneffei [5] = test: Antifungal activity against recultured Penicillium marneffei at MIC after 3 to 4 days; format: functional
Pseudomonas aeruginosa [6] = test: Antibacterial activity against Pseudomonas aeruginosa ATTC 27853 after 16 to 18 hrs by serial dilution method; format: functional; summary of the method: as §2
Aspergillus flavus [7] = test: Antifungal activity against Aspergillus flavus NCIM 524 at MIC after 3 to 4 days; format: functional
Staphylococcus aureus [8] = test: Antibacterial activity against Staphylococcus aureus ATTC 25923 after 16 to 18 hrs by serial dilution method; format: functional; summary of the method: as §2
[9] = tested on: Trichophyton mentagrophytes; test: Antifungal activity against recultured Trichophyton mentagrophytes at MIC after 3 to 4 days; format: functional
Talaromyces marneffei [10] = test: Antifungal activity against recultured Penicillium marneffei by serial plate dilution method; format: functional
Escherichia coli [11] = test: Antibacterial activity against Escherichia coli ATTC 25922 after 16 to 18 hrs by serial dilution method; format: functional; summary of the method: as §2
Pseudomonas aeruginosa [12] = test: Antibacterial activity against Pseudomonas aeruginosa ATTC 27853 at MIC after 3 to 4 days by disc diffusion method; format: functional
Summary of the method: (§3)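 Agar well diffusion: seeded agar plates dried 1 h at 37 °C, wells punched and filled with test compound at MIC level in DMSO; DMSO solvent control. Plates in triplicate, kept at 37 °C for 3–4 days; zone of inhibition read.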

Aspergillus fumigatus [13] = test: Antifungal activity against Aspergillus fumigatus NCIM 902 at MIC after 3 to 4 days; format: functional
Aspergillus flavus [14] = test: Antifungal activity against Aspergillus flavus NCIM 524 by serial plate dilution method; format: functional
[15] = tested on: Radical scavenging activity; test: Antioxidant activity of the compound assessed as DPPH radical scavenging activity at 400 ug/ml after 20 mins; format: functional; summary of the method: as §1
[16] = tested on: Radical scavenging activity; test: Antioxidant activity of the compound assessed as DPPH radical scavenging activity at 800 ug/ml after 20 mins; format: functional; summary of the method: as §1
Escherichia coli [17] = test: Antibacterial activity against Escherichia coli ATTC 25922 at MIC after 3 to 4 days by disc diffusion method; format: functional; summary of the method: as §3
[18] = tested on: Trichophyton mentagrophytes; test: Antifungal activity against recultured Trichophyton mentagrophytes by serial plate dilution method; format: functional
Staphylococcus aureus [19] = test: Antibacterial activity against Staphylococcus aureus ATTC 25923 at MIC after 3 to 4 days by disc diffusion method; format: functional; summary of the method: as §3
Mus musculus [20] = test: Analgesic activity Wistar albino mouse assessed as tail withdrawal latency time at 100 mg/kg, po administered by intragastric tube after 180 mins (reference value: 1.363 +/- 0.1297 sec); format: functional
Mus musculus [21] = test: Analgesic activity Wistar albino mouse assessed as tail withdrawal latency time at 100 mg/kg, po administered by intragastric tube after 60 mins (reference value: 1.363 +/- 0.1297 sec); format: functional
Klebsiella pneumoniae [22] = test: Antibacterial activity against recultured Klebsiella pneumoniae at MIC after 3 to 4 days by disc diffusion method; format: functional; summary of the method: as §3

Row | Compound | MIC (Aspergillus fumigatus [1]) | Time (Mus musculus [2]) | inhibition [3] | Activity (Rattus norvegicus) | MIC (Klebsiella pneumoniae [4]) | diameter of the inhibition zone (DIZ) (Talaromyces marneffei [5]) | MIC (Pseudomonas aeruginosa [6]) | diameter of the inhibition zone (DIZ) (Aspergillus flavus [7]) | MIC (Staphylococcus aureus [8]) | diameter of the inhibition zone (DIZ) [9] | MIC (Talaromyces marneffei [10]) | MIC (Escherichia coli [11]) | diameter of the inhibition zone (DIZ) (Pseudomonas aeruginosa [12]) | diameter of the inhibition zone (DIZ) (Aspergillus fumigatus [13]) | MIC (Aspergillus flavus [14]) | inhibition [15] | inhibition [16] | diameter of the inhibition zone (DIZ) (Escherichia coli [17]) | MIC [18] | diameter of the inhibition zone (DIZ) (Staphylococcus aureus [19]) | other results
1 | COc1ccc(Br)c(-c2nnc3sc(-c4ccc([N+](=O)[O-])cc4)nn23)c1 | 14.5 µM (≈ 6.25 µg/mL) | 3.263 s | 62.9% | Active | 28.9 µM (≈ 12.5 µg/mL) | 16 mm | 28.9 µM (≈ 12.5 µg/mL) | 16 mm | 28.9 µM (≈ 12.5 µg/mL) | 16 mm | 14.5 µM (≈ 6.25 µg/mL) | 28.9 µM (≈ 12.5 µg/mL) | 11 mm | 16 mm | 14.5 µM (≈ 6.25 µg/mL) | 68.1% | 71.9% | 11 mm | 14.5 µM (≈ 6.25 µg/mL) | 11 mm | Time (Mus musculus [20]): 2.663 s; Time (Mus musculus [21]): 3.375 s; diameter of the inhibition zone (DIZ) (Klebsiella pneumoniae [22]): 11 mm
2 | COc1ccc(Br)c(-c2nnc3n2NC(c2ccc([N+](=O)[O-])cc2)S3)c1 (stereo unspecified) | 14.4 µM (≈ 6.25 µg/mL) | 3.563 s | 53.2% | Active | 14.4 µM (≈ 6.25 µg/mL) | 16 mm | 14.4 µM (≈ 6.25 µg/mL) | 16 mm | 28.8 µM (≈ 12.5 µg/mL) | 11 mm | 14.4 µM (≈ 6.25 µg/mL) | 28.8 µM (≈ 12.5 µg/mL) | 16 mm | 16 mm | 14.4 µM (≈ 6.25 µg/mL) | 72.4% | 82.7% | 11 mm | 28.8 µM (≈ 12.5 µg/mL) | 11 mm | Time (Mus musculus [20]): 2.425 s; Time (Mus musculus [21]): 3.675 s; diameter of the inhibition zone (DIZ) (Klebsiella pneumoniae [22]): 16 mm
3 | COc1ccc(C2Nn3c(nnc3-c3cc(OC)ccc3Br)S2)cc1 (stereo unspecified) | 14.9 µM (≈ 6.25 µg/mL) | 3.334 s | 40.6% | Active | 29.8 µM (≈ 12.5 µg/mL) | 16 mm | 29.8 µM (≈ 12.5 µg/mL) | 11 mm | 29.8 µM (≈ 12.5 µg/mL) | 11 mm | 14.9 µM (≈ 6.25 µg/mL) | 29.8 µM (≈ 12.5 µg/mL) | 11 mm | 16 mm | 29.8 µM (≈ 12.5 µg/mL) | 65.9% | 77.9% | 11 mm | 29.8 µM (≈ 12.5 µg/mL) | 11 mm | Time (Mus musculus [20]): 2.841 s; Time (Mus musculus [21]): 3.468 s; diameter of the inhibition zone (DIZ) (Klebsiella pneumoniae [22]): 11 mm
4 | COc1ccc(Br)c(-c2n[nH]c(=S)n2N)c1 | 20.8 µM (≈ 6.25 µg/mL) | 3.388 s | 52.7% | Active | 20.8 µM (≈ 6.25 µg/mL) | 16 mm | 41.5 µM (≈ 12.5 µg/mL) | 16 mm | 41.5 µM (≈ 12.5 µg/mL) | 16 mm | 20.8 µM (≈ 6.25 µg/mL) | 20.8 µM (≈ 6.25 µg/mL) | 11 mm | 16 mm | 20.8 µM (≈ 6.25 µg/mL) | 56.8% | 67.5% | 16 mm | 20.8 µM (≈ 6.25 µg/mL) | 11 mm | Time (Mus musculus [20]): 2.338 s; Time (Mus musculus [21]): 3.463 s; diameter of the inhibition zone (DIZ) (Klebsiella pneumoniae [22]): 16 mm
5 | COc1ccc(Br)c(-c2nnc3sc(-c4ccc(N)cc4)nn23)c1 | 31.1 µM (≈ 12.5 µg/mL) | 3.563 s | 60.3% | Active | 31.1 µM (≈ 12.5 µg/mL) | 11 mm | 15.5 µM (≈ 6.25 µg/mL) | 11 mm | 31.1 µM (≈ 12.5 µg/mL) | 16 mm | 31.1 µM (≈ 12.5 µg/mL) | 31.1 µM (≈ 12.5 µg/mL) | 16 mm | 11 mm | 31.1 µM (≈ 12.5 µg/mL) | 68% | 75.9% | 11 mm | 15.5 µM (≈ 6.25 µg/mL) | 11 mm | Time (Mus musculus [20]): 2.425 s; Time (Mus musculus [21]): 3.675 s; diameter of the inhibition zone (DIZ) (Klebsiella pneumoniae [22]): 11 mm
6 | COc1ccc(Br)c(-c2nnc3n2NC(c2ccc(Cl)cc2)S3)c1 (stereo unspecified) | 16.1 µM (≈ 6.8 µg/mL) | 3.563 s | 42.3% | Active | 14.8 µM (≈ 6.25 µg/mL) | 11 mm | 14.8 µM (≈ 6.25 µg/mL) | 16 mm | 29.5 µM (≈ 12.5 µg/mL) | 16 mm | 16.1 µM (≈ 6.8 µg/mL) | 14.8 µM (≈ 6.25 µg/mL) | 16 mm | 16 mm | 16.1 µM (≈ 6.8 µg/mL) | 48.1% | 63.4% | 16 mm | 16.1 µM (≈ 6.8 µg/mL) | 11 mm | Time (Mus musculus [20]): 2.425 s; Time (Mus musculus [21]): 3.675 s; diameter of the inhibition zone (DIZ) (Klebsiella pneumoniae [22]): 16 mm
7 | COc1ccc(Br)c(-c2nnc3sc(-c4cc([N+](=O)[O-])cc([N+](=O)[O-])c4)nn23)c1 | 13.1 µM (≈ 6.25 µg/mL) | 3.563 s | 58.5% | Active | 13.1 µM (≈ 6.25 µg/mL) | 11 mm | 26.2 µM (≈ 12.5 µg/mL) | 16 mm | 13.1 µM (≈ 6.25 µg/mL) | 16 mm | 26.2 µM (≈ 12.5 µg/mL) | 13.1 µM (≈ 6.25 µg/mL) | 11 mm | 16 mm | 13.1 µM (≈ 6.25 µg/mL) | 68.4% | 78% | 16 mm | 13.1 µM (≈ 6.25 µg/mL) | 16 mm | Time (Mus musculus [20]): 2.425 s; Time (Mus musculus [21]): 3.675 s; diameter of the inhibition zone (DIZ) (Klebsiella pneumoniae [22]): 16 mm
